From PubChem BioAssay
MC4R antag cAMP – MC4R antagonists of cAMP signaling, primary screen, cell-based, TR-FRET, antagonist arm of biased-ligand search; MC4R-expressing cells, MTII-stimulated cAMP, LANCE TR-FRET; inhibition, % at 6.5 µM; hit rate 0.48% among 360,000; AID 540295, 2011;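 active means inhibition above its plate's cutoff, the mean of tested wells on that plate plus 3 SD, cut at about 29% in these data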;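 further: 0% = Melanotan II alone and 100% = Melanotan II plus saturating MCL0020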
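System – human MC4R-expressing U2OS cells · Also added – Melanotan II · Dosing – one concentration, 6.5 µM nominal · Timing – 30-min compound, 1-h challenge, 1-h detection, room temperature · Measured by – Eu-cAMP/anti-cAMP TR-FRET, emission 671 nm · Replicates – singlicate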
TMEM16A act – TMEM16A chloride channel activators or potentiators, primary screen, cell-based, HTS; Anoctamin-1 (Mus musculus), Q8BHY3; HEK293 TMEM16A/YFP-H148Q/I152L, iodide quench fluorescence; hits give low values; B-score at 10 µM; hit rate 0.3% among 340,000;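 active means fluorescence-ratio B-score plate-corrected deviation score at least 3 library SD below zero, with starting fluorescence score within 5 deviations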;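 further: channel opened by trigger with iodide after compound preincubation; score built on the fluorescence ratio of max minus min over baseline; more negative score means more quench and so TMEM16A activation or potentiation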
Target sequence (Q8BHY3 whole entry, looked up): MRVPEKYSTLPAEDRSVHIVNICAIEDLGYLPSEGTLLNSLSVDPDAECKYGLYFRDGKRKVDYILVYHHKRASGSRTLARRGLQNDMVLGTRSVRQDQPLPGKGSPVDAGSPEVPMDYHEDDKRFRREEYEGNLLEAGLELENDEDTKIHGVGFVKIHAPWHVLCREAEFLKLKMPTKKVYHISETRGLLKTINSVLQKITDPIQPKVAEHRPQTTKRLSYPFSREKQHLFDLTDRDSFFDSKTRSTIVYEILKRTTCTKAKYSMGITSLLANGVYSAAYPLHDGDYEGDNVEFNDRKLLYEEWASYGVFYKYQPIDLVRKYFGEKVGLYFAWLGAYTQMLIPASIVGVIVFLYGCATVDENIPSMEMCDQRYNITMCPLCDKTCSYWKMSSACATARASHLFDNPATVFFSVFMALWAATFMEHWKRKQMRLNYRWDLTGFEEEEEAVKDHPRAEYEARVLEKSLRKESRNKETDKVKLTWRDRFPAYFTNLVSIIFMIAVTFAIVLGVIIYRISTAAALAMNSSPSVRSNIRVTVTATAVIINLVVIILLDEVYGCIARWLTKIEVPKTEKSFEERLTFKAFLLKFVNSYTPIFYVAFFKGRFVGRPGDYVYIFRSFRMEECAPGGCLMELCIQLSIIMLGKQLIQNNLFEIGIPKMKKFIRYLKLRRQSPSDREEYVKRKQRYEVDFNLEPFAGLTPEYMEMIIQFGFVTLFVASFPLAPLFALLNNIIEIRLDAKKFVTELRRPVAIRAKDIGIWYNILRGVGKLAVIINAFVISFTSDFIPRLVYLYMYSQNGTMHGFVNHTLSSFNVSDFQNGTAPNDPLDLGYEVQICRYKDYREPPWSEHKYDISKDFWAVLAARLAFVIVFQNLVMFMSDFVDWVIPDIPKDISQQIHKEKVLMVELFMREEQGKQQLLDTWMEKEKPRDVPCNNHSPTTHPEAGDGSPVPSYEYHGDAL
MC4R ag barr – MC4R agonists recruiting beta-arrestin, primary screen, cell-based, luminescence, agonist arm of biased-ligand search; Melanocortin receptor 4 (Homo sapiens), P32245; U2OS MC4R beta-arrestin complementation; percent of melanotan II response, DMSO zero; activation, % at 8.9 µM; hit rate 0.98% among 360,000;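 active means activation above a per-plate cutoff, the mean activation of sample wells on that plate plus 3 SD, cut at about 8% in these data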
MIN6 prolif – inducers of MIN6 beta-cell proliferation, primary screen, ATP luminescence, uHTS. MIN6 cells proliferation, ATPlite luminescence, 48 h; cells starved in 0.2% serum; 100% = growth in 10% serum. proliferation, % at 10 µM. hit rate 0.29% among 330,000. AID 2380, 2010;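 active means compounds whose signal lies at least 3.5 SD above the mean of all wells on their plate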;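 further: 0% = DMSO-treated cells in low-serum medium and 100% = 10% serum control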
ANO1 block – TMEM16A chloride channel inhibitors, primary screen, cell-based, HTS. HEK293 TMEM16A/YFP iodide influx fluorescence, ionomycin. normalized B-score (activity score, 25-100; higher = stronger inhibition) at 10 µM. hit rate 1.2% among 310,000. AID 588511, 2011;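 active means ratio plate-corrected score three or more library SD toward inhibition, starting fluorescence score within five deviations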;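 further: score derived from kinetic fluorescence span divided by baseline fluorescence per well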
m5-HT2A agonist – mouse Htr2a agonists via beta-arrestin recruitment, primary screen, cell-based, luminescence. 5-hydroxytryptamine receptor 2A (Mus musculus), P35363. CHO-K1 mHTR2A beta-arrestin complementation; percent of 30 µM serotonin response. activation, % at 7.6 µM. hit rate 0.66% among 360,000;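 active means activation above a run cutoff, the mean activation of all tested compounds plus 3 SD, cut at about 14% in these data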;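 further: 0% = plate median of compound wells and 100% = 30 µM serotonin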
cAMP nonselect – nonselective cAMP signaling inhibitors, parental cells, counter-screen for MC4R biased antagonist project, cell-based, TR-FRET, U2OS, forskolin, triplicate. AID 602193, 2012. LANCE TR-FRET. inhibition, % at 6.5 µM. shares compounds with MC4R antag cAMP. hit rate 26% among 1,600;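 active means mean inhibition over triplicates above the low-control well mean plus 3 SD, set per campaign, cut at about 13% in these data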;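 further: signal is single emission at 671 nm which falls as cellular cAMP rises; 0% = forskolin-stimulated wells and 100% = buffer without forskolin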
MC4R cAMP antag – MC4R cAMP antagonists, retest, confirmation, cell-based, TR-FRET; AID 602195, 2012; hit rate 27% among 1,600; inhibition, % at 6.5 µM; shares compounds with MC4R antag cAMP; MC4R-expressing cells, MTII-stimulated cAMP; in the data active means inhibition above about 29%;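 further: 0% = agonist stimulated wells alone and 100% = agonist stimulated wells plus saturating reference antagonist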
Starred values were filed as active, the others as inactive; i = inactive; . = not tested or not shown. In the library only some 3.4% were active in any assay of this set; here they are far more common.

SMILES	MC4R antag cAMP	TMEM16A act	MC4R ag barr	MIN6 prolif	ANO1 block	m5-HT2A agonist	cAMP nonselect	MC4R cAMP antag
O=C(OC1CCOC1=O)c1cc(-c2cccs2)nc2ccccc12 (centres undefined)	35*	i	1	0	i	-3	26*	38*
CSCCC(NC(=O)c1ccc(Cl)cc1)C(=O)OCC(=O)Nc1cc(Cl)ccc1C#N (centres undefined)	32*	i	3	0	i	-1	13*	29*
C[C@@H]1CN([C@@H](C)CO)C(=O)c2c(c3ccccc3n2C)-c2ccccc2CO[C@H]1CN(C)C(=O)[C@H](C)c1ccccc1	22	.	2	.	.	4	.	.
CCS(=O)(=O)c1ncc(Cl)c(C(=O)Nc2ccc(S(=O)(=O)N3CCC(C)CC3)cc2)n1	56*	i	-3	-4	i	-8	9	39*
O=C1C=CC(=O)N1CCCCCCCCCCN1C(=O)C=CC1=O	78*	i	-4	.	.	-6	20*	49*
O=C(Oc1ccccc1C(=O)Nc1ccccc1)c1ccc(Br)c([N+](=O)[O-])c1	36*	i	-1	-6	i	0	12	18
CCCCCCCOC1(c2ccccc2)OC(=O)c2ccccc21 (centres undefined)	10	i	-1	-6	i	1	.	.
O=S(=O)(Nc1ccc2cn[nH]c2c1)c1ccc(Cl)cc1	4	i	-3	2	i	-2	.	.
O=C(c1ccc([N+](=O)[O-])cc1)N1CCc2ccccc2C1	29*	i	2	-2	i	-1	4	-3
O=S(=O)(NCc1ccco1)c1cnc(Cl)c(Br)c1	42*	i	-2	-3	i	8	30*	67*
N/C(=N\OC(=O)c1cc([N+](=O)[O-])ccc1Cl)c1cccnc1	62*	i	1	-6	i	1	18*	47*
CC(=O)Nc1ccc(NC(=O)COC(=O)CCCc2c[nH]c3ccccc23)cc1	5	i	-4	3	i	-3	.	.
COc1ccc(Cl)cc1C(=O)n1cnc2ccccc21	4	i	0	-1	i	7	.	.
O=C1OCCC1Sc1nnnn1-c1ccc(Cl)cc1 (centres undefined)	38*	i	-2	-1	i	1	22*	39*
O=C(Nc1nc2ccccc2n1CCN1CCCC1)C1CCCCC1	3	i	-2	1	i	-7	.	.
CCN(C(=O)CSc1nnc(-c2ccccc2OC)n1N)c1c(N)n(Cc2ccccc2)c(=O)[nH]c1=O	-1	i	-2	.	.	4	.	.
CC1=C(CO)C(=O)OC([C@@H](C)C2CC[C@H]3C4C[C@H]5O[C@]56[C@@H](O)C=CC(=O)[C@]6(C)C4CC[C@]23C)C1 (some centres undefined)	39*	i	-1	.	i	-3	-3	48*
CC1(C(=O)Nc2cccc(OC(F)(F)F)c2)Cc2c(-c3cccc(C(N)=O)c3)ccnc2O1 (centres undefined)	10	.	0	.	.	-3	.	.
CCC(=O)N1CCc2cc(S(=O)(=O)CCC(=O)N3CCN(c4ccccc4)CC3)ccc21	12	i	-4	-3	i	6	.	.
CCOC(=O)C1=C(c2ccccc2)NC(=O)NC1c1cc(Cl)c(O)c(OC)c1 (centres undefined)	18	i	-1	0	i	-3	.	.
O=C(Cc1ccccc1)Nc1cccc(N2C(=O)C=CC2=O)c1	54*	i	-2	.	i	2	18*	34*
COCCNc1nc2c(c(=O)n(Cc3cccc(Cl)c3)c(=O)n2C)n1C	29*	i	-2	-5	i	1	1	0
O=C(NCc1ccncc1)c1cc(C(=O)C2CCCCC2)c[nH]1	30*	i	-1	2	i	-2	4	-7
CCN(CC)C(=O)C1=C(C)N(CCCOC)C(=O)C(CC(=O)NCCCCc2ccccc2)C1 (centres undefined)	2	.	1	.	.	-2	.	.
O=C(c1ccccc1)c1cccc2ccccc12	2	i	5	.	.	-1	.	.
SMILES	MC4R antag cAMP	TMEM16A act	MC4R ag barr	MIN6 prolif	ANO1 block	m5-HT2A agonist	cAMP nonselect	MC4R cAMP antag
C[C@H](NC(=O)c1nc[nH]c1C(=O)N[C@@H](Cc1ccccc1)C(=O)OCc1ccccc1)C(=O)OC(C)(C)C	34*	i	8	-9	i	4	8	11
CC(C)Cn1c(N)c(C(=O)COC(=O)c2ccc([N+](=O)[O-])o2)c(=O)n(C)c1=O	35*	i	-2	-3	i	1	10	19
CC(C)C[C@H](NC(=O)c1nc[nH]c1C(=O)N1CCN(C(=O)OC(C)(C)C)CC1)C(=O)OCc1ccccc1	34*	i	-1	-9	i	-1	16*	23
Nc1[nH]nc2ncc3cc4ccccc4nc3c12	29*	i	0	5	i	1	-8	-10
CCCC1=[N+](CC(=O)c2ccc(Br)cc2)CCn2cccc21	11	i	3	-3	i	-1	.	.
CCCCNc1c(CC(C)C)nc2nc(C)cc(C)n12	.	.	.	.	.	3	.	.
Clc1ccccc1-c1nnc2sc(-c3ccccn3)nn12	12	i	0	.	.	2	.	.
CN(Cc1nccs1)C(=O)c1cc(COc2cccc3cnccc23)on1	11	i	-3	-5	i	-5	.	.
Nc1ncnc(Nc2ccc(F)cc2)n1	6	i	-3	3	i	-2	.	.
N#Cc1ccsc1NC(=O)c1ccc(Cl)c([N+](=O)[O-])c1	36*	i	-1	-7	i	-4	10	11
